The species named for test [1] is Homo sapiens. As to the kind of experiment: Bronchorelaxing effect in leukotriene D4-contracted human lung small airways model assessed as remaining contraction at 10 uM relative to control. Type of test: functional. The procedure, abridged: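 Human small airways (0.5–1.5 mm diameter) from lobectomy tissue, stretched to 1.2 mN and accepted when two control LTD4 contractions differed by under 10%. Test substance at 10 µM was present for one whole cycle: 1 h LTD4-free PSS, then 30 min with 10 nM LTD4. The contraction was compared with the preceding one and given as % remaining, mean ± SEM. Paired preparations per chamber were averaged.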

Test [2] is filed under the species Homo sapiens. As to the kind of experiment: Bronchorelaxing effect in leukotriene D4-contracted small human lung small airways model assessed as remaining contraction at 1 uM after 6 hrs relative to control.
The species named for test [3] is Homo sapiens. Briefly: Bronchorelaxing effect in leukotriene D4-contracted small human lung small airways model assessed as remaining contraction at 1 uM after 3 hrs relative to control.
The species named for test [4] is Homo sapiens. Briefly: Bronchorelaxing effect in leukotriene D4-contracted small human lung small airways model assessed as remaining contraction at 1 uM after 4.5 hrs relative to control.
The species entered for test [5] is Homo sapiens. As to the kind of experiment: Bronchorelaxing effect in leukotriene D4-contracted small human lung small airways model assessed as remaining contraction at 1 uM after 1.5 hrs relative to control.

Each structure is given as a SMILES string.

Turning to `Oc1c(O)c(Cl)c2c(c1Cl)CCN(C(=S)NCCc1ccc(Br)cc1)C2`, the Activity in test [1] worked out at 17%.
Same read-out and setting: the value for `Oc1c(O)c(Cl)c2c(c1Cl)CCN(C(=S)NCCc1ccccc1Cl)C2` was 10%.
Still for that read-out and setting: the value for `Oc1cc2c(cc1O)CN(C(=S)NCCc1ccc(Br)cc1)CCC2` was 67%; that for `Oc1cc2c(cc1O)CN(C(=S)NCCc1ccc(F)cc1)CCC2` was 68%; that for `Oc1c(O)c(Cl)c2c(c1Cl)CCN(C(=S)NCCc1ccccc1)C2` was 8%.
Still for that read-out and setting: to `CC(C)(C)c1ccc(CCNC(=S)N2CCc3c(Cl)c(O)c(O)c(Cl)c3C2)cc1` belongs 69%; to `Oc1c(O)c(Cl)c2c(c1Cl)CCN(C(=S)NCCc1ccncc1)C2`, 33%.
For the compound `CCCCCCCCNC(=S)N1CCCc2cc(O)c(O)cc2C1`, the Activity in test [1] amounted to 69%.
Still for that read-out and setting: the value for `Oc1cc2c(cc1O)CN(C(=S)NCCc1cccc(Cl)c1)CCC2` was 76%; that for `CC(C)(C)c1ccc(CCNC(=S)N2CCCc3cc(O)c(O)cc3C2)cc1` was 80%; that for `Oc1c(O)c(Cl)c2c(c1Cl)CCN(C(=S)NCc1ccc(Cl)cc1)C2` was 19%.
The same measure, in the same setting: to `O=C(CCCc1ccc(Cl)cc1)N1CCc2cc(O)c(O)cc2C1` belongs 47%; to `CCCCCCCCNC(=S)N1CCc2c(Cl)c(O)c(O)c(Cl)c2C1`, 69%.
As to `O=C(CCCc1ccc(Cl)cc1)N1CCc2c(Cl)c(O)c(O)c(Cl)c2C1`, the Activity in test [1] is 16%; in test [2] it was 45%; in test [3], 65%; in test [4], 55%; in test [5] it was 80%.
Taken in the same sequence, the figures for `Oc1c(O)c(Cl)c2c(c1Cl)CCN(C(=S)NCCc1ccc(Cl)cc1)C2` were 14%, 32%, 57%, 44% and 79%.
As to `Oc1c(O)c(Cl)c2c(c1Cl)CCN(C(=S)NCCc1cccc(Cl)c1)C2`, in test [1], the Activity worked out at 27%.
The same measure, in the same setting: to `O=C(NCCc1ccc(Cl)cc1)c1ccc2cc(O)ccc2c1` belongs 90%.
For the compound `O=C(NCCc1ccc(Cl)cc1)N1CCc2c(Cl)c(O)c(O)c(Cl)c2C1`, the Activity in test [1] came to 16%; in test [2] it was 71%; in test [3], 81%; in test [4], 78%; in test [5], 91%.
For the compound `Oc1c(O)c(Cl)c2c(c1Cl)CCN(C(=S)NCCc1cccnc1)C2`, the Activity in test [1] was determined as 30%.
On the same count and under the same terms, the value for `Oc1cc2c(cc1O)CN(C(=S)NCCc1ccccc1)CCC2` was 71%; that for `O=C(CCCc1ccc(Cl)cc1)N1CCCc2cc(O)c(O)cc2C1` was 54%.
Still for that read-out and setting: the value for `Oc1c(O)c(Cl)c2c(c1Cl)CCN(C(=S)NCc1ccccc1)C2` was 10%; that for `Oc1c(O)c(Cl)c2c(c1Cl)CCN(C(=S)NCCCc1ccccc1)C2` was 11%.
Regarding `O=C(NCCc1ccc(Cl)cc1)N1CCCc2cc(O)c(O)cc2C1`, in test [1], the Activity is 73%.
On the same count and under the same terms, the value for `Oc1c(O)c(Cl)c2c(c1Cl)CCN(C(=S)NCCc1ccc(F)cc1)C2` was 6%; that for `O=C(NCCc1ccc(Cl)cc1)N1CCc2cc(O)c(O)cc2C1` was 69%.
The same measure, in the same setting: to `Oc1cc2c(cc1O)CN(C(=S)NCc1ccc(Cl)cc1)CCC2` belongs 70%; to `O=C(NCCc1ccc(Cl)cc1)C1CCc2cc(O)ccc2C1` (centres undefined), 78%.
On the same count and under the same terms, to `Oc1ccc(CCNC(=S)N2CCc3c(Cl)c(O)c(O)c(Cl)c3C2)cc1` belongs 22%.
As for `Oc1cc2c(cc1O)CN(C(=S)NCCc1ccccc1Cl)CCC2`, the Activity in test [1] amounted to 56%.
Still for that read-out and setting: to `Oc1cc2c(cc1O)CN(C(=S)NCCCc1ccccc1)CCC2` belongs 84%; to `Oc1c(O)c(Cl)c2c(c1Cl)CCN(C(=S)NCCc1ccccn1)C2`, 26%.

The record behind these values is ChEMBL document CHEMBL1142273, “SAR studies of capsazepinoid bronchodilators 3: The thiourea part (coupling region) and the 2-(4-chlorophenyl)ethyl moiety (C-region)” (Bioorg Med Chem, 2008).
